Key:
Assay type in all cases: functional
Details in all cases: read-out: GI
HL-60 = assay: Antitumor activity against human HL-60 cells assessed as growth inhibition at 10 uM relative to control
Summary of the method: (§1)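 After drug addition, plates were incubated 48 h at 37 °C under 5% CO2. Adherent cells were fixed with cold TCA (10% final, 60 min, 4 °C) and suspension cells with 16% final TCA. Staining used 0.4% SRB in 1% acetic acid, solubilized in 10 mM trizma, read at A515. Percent growth was calculated from time-zero, control and treated absorbances.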

K562 = assay: Antitumor activity against human K562 cells assessed as growth inhibition at 10 uM relative to control; summary of the method: as §1
MOLT-4 = assay: Antitumor activity against human MOLT-4 cells assessed as growth inhibition at 10 uM relative to control; summary of the method: as §1
SR = assay: Antitumor activity against human SR cells assessed as growth inhibition at 10 uM relative to control
Summary of the method: (§2)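 Drug exposure 48 h at 37 °C, 5% CO2. Adherent cells fixed with cold TCA (10% final), suspension cells with TCA (16% final). Stained with 0.4% SRB in 1% acetic acid, dissolved in 10 mM Tris, A515. Growth relative to time-zero and untreated control.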

A549 = assay: Antitumor activity against human A549 cells assessed as growth inhibition at 10 uM relative to control; summary of the method: as §1
EKVX = assay: Antitumor activity against human EKVX cells assessed as growth inhibition at 10 uM relative to control; summary of the method: as §1
HOP-62 = assay: Antitumor activity against human HOP-62 cells assessed as growth inhibition at 10 uM relative to control; summary of the method: as §1
HOP-92 = assay: Antitumor activity against human HOP-92 cells assessed as growth inhibition at 10 uM relative to control; summary of the method: as §1
NCI-H226 = assay: Antitumor activity against human NCI-H226 cells assessed as growth inhibition at 10 uM relative to control; summary of the method: as §1
NCI-H23 = assay: Antitumor activity against human NCI-H23 cells assessed as growth inhibition at 10 uM relative to control; summary of the method: as §1
NCI-H322M = assay: Antitumor activity against human NCI-H322M cells assessed as growth inhibition at 10 uM relative to control; summary of the method: as §1
NCI-H522 = assay: Antitumor activity against human NCI-H522 cells assessed as growth inhibition at 10 uM relative to control; summary of the method: as §1
COLO 205 = assay: Antitumor activity against human COLO 205 cells assessed as growth inhibition at 10 uM relative to control; summary of the method: as §1
HCC 2998 = assay: Antitumor activity against human HCC 2998 cells assessed as growth inhibition at 10 uM relative to control; summary of the method: as §1
HCT-116 = assay: Antitumor activity against human HCT-116 cells assessed as growth inhibition at 10 uM relative to control; summary of the method: as §1
HCT-15 = assay: Antitumor activity against human HCT-15 cells assessed as growth inhibition at 10 uM relative to control; summary of the method: as §1
SF-268 = assay: Antitumor activity against human SF-268 cells assessed as growth inhibition at 10 uM relative to control; summary of the method: as §1
SF-295 = assay: Antitumor activity against human SF-295 cells assessed as growth inhibition at 10 uM relative to control; summary of the method: as §1
SF-539 = assay: Antitumor activity against human SF-539 cells assessed as growth inhibition at 10 uM relative to control; summary of the method: as §1
SNB-19 = assay: Antitumor activity against human SNB-19 cells assessed as growth inhibition at 10 uM relative to control; summary of the method: as §2
SNB-75 = assay: Antitumor activity against human SNB-75 cells assessed as growth inhibition at 10 uM relative to control; summary of the method: as §2
U-251 = assay: Antitumor activity against human U-251 cells assessed as growth inhibition at 10 uM relative to control; summary of the method: as §2
LOX IMVI = assay: Antitumor activity against human LOX IMVI cells assessed as growth inhibition at 10 uM relative to control; summary of the method: as §1
M14 = assay: Antitumor activity against human M14 cells assessed as growth inhibition at 10 uM relative to control; summary of the method: as §1
MDA-MB-435 = assay: Antitumor activity against human MDA-MB-435 cells assessed as growth inhibition at 10 uM relative to control; summary of the method: as §1
SK-MEL-2 = assay: Antitumor activity against human SK-MEL-2 cells assessed as growth inhibition at 10 uM relative to control; summary of the method: as §1
SK-MEL-5 = assay: Antitumor activity against human SK-MEL-5 cells assessed as growth inhibition at 10 uM relative to control; summary of the method: as §2
UACC-257 = assay: Antitumor activity against human UACC-257 cells assessed as growth inhibition at 10 uM relative to control; summary of the method: as §2
IGROV-1 = assay: Antitumor activity against human IGROV-1 cells assessed as growth inhibition at 10 uM relative to control; summary of the method: as §1
OVCAR-3 = assay: Antitumor activity against human OVCAR-3 cells assessed as growth inhibition at 10 uM relative to control; summary of the method: as §1
OVCAR-4 = assay: Antitumor activity against human OVCAR-4 cells assessed as growth inhibition at 10 uM relative to control; summary of the method: as §1
OVCAR-5 = assay: Antitumor activity against human OVCAR-5 cells assessed as growth inhibition at 10 uM relative to control; summary of the method: as §1
OVCAR-8 = assay: Antitumor activity against human OVCAR-8 cells assessed as growth inhibition at 10 uM relative to control; summary of the method: as §1
SK-OV-3 = assay: Antitumor activity against human SK-OV-3 cells assessed as growth inhibition at 10 uM relative to control; summary of the method: as §2
786-0 = assay: Antitumor activity against human 786-0 cells assessed as growth inhibition at 10 uM relative to control; summary of the method: as §1
A498 = assay: Antitumor activity against human A498 cells assessed as growth inhibition at 10 uM relative to control; summary of the method: as §1
CAKI-1 = assay: Antitumor activity against human CAKI-1 cells assessed as growth inhibition at 10 uM relative to control; summary of the method: as §1
RXF 393 = assay: Antitumor activity against human RXF 393 cells assessed as growth inhibition at 10 uM relative to control; summary of the method: as §1
TK-10 = assay: Antitumor activity against human TK-10 cells assessed as growth inhibition at 10 uM relative to control; summary of the method: as §2
UO-31 = assay: Antitumor activity against human UO-31 cells assessed as growth inhibition at 10 uM relative to control; summary of the method: as §2
PC-3 = assay: Antitumor activity against human PC-3 cells assessed as growth inhibition at 10 uM relative to control; summary of the method: as §1
DU-145 = assay: Antitumor activity against human DU-145 cells assessed as growth inhibition at 10 uM relative to control; summary of the method: as §1
MCF7 = assay: Antitumor activity against human MCF7 cells assessed as growth inhibition at 10 uM relative to control; summary of the method: as §1
MDA-MB-231 = assay: Antitumor activity against human MDA-MB-231 cells assessed as growth inhibition at 10 uM relative to control; summary of the method: as §1
Hs-578T = assay: Antitumor activity against human Hs-578T cells assessed as growth inhibition at 10 uM relative to control; summary of the method: as §1
BT-549 = assay: Antitumor activity against human BT-549 cells assessed as growth inhibition at 10 uM relative to control; summary of the method: as §1

Work on `N#Cc1c(-c2ccc(Cl)cc2)nc(N/N=C2/C(=O)Nc3ccccc32)nc1N1CCOCC1` yielded an inhibition of growth at 10 µM (HL-60) of under 1%, an inhibition of growth at 10 µM (K562) of under 1% and an inhibition of growth at 10 µM (MOLT-4) of under 1%. For the same compound, the inhibition of growth at 10 µM (SR) was 25.7%, the inhibition of growth at 10 µM (A549) was 12.9% and the inhibition of growth at 10 µM (EKVX) was under 1%. The inhibition of growth at 10 µM (HOP-62) was under 1%, the inhibition of growth at 10 µM (HOP-92) was under 1% and the inhibition of growth at 10 µM (NCI-H226) was under 1%. For the same compound, the inhibition of growth at 10 µM (NCI-H23) was under 1%, the inhibition of growth at 10 µM (NCI-H322M) was under 1% and the inhibition of growth at 10 µM (NCI-H522) was under 1%. For the same compound, the inhibition of growth at 10 µM (COLO 205) was 1%, the inhibition of growth at 10 µM (HCC 2998) was under 1% and the inhibition of growth at 10 µM (HCT-116) was 10.5%. The inhibition of growth at 10 µM (HCT-15) was 1%, the inhibition of growth at 10 µM (SF-268) was under 1% and the inhibition of growth at 10 µM (SF-295) was under 1%. The inhibition of growth at 10 µM (SF-539) was under 1%, the inhibition of growth at 10 µM (SNB-19) was under 1% and the inhibition of growth at 10 µM (SNB-75) was 21%. It also gave an inhibition of growth at 10 µM (U-251) of under 1%, an inhibition of growth at 10 µM (LOX IMVI) of under 1% and an inhibition of growth at 10 µM (M14) of under 1%. It also gave an inhibition of growth at 10 µM (MDA-MB-435) of under 1%, an inhibition of growth at 10 µM (SK-MEL-2) of under 1% and an inhibition of growth at 10 µM (SK-MEL-5) of under 1%. For the same compound, the inhibition of growth at 10 µM (UACC-257) was under 1%, the inhibition of growth at 10 µM (IGROV-1) was under 1% and the inhibition of growth at 10 µM (OVCAR-3) was under 1%. It also gave an inhibition of growth at 10 µM (OVCAR-4) of under 1%, an inhibition of growth at 10 µM (OVCAR-5) of under 1% and an inhibition of growth at 10 µM (OVCAR-8) of under 1%. For the same compound, the inhibition of growth at 10 µM (SK-OV-3) was under 1%, the inhibition of growth at 10 µM (786-0) was under 1% and the inhibition of growth at 10 µM (A498) was under 1%. It also gave an inhibition of growth at 10 µM (CAKI-1) of under 1%, an inhibition of growth at 10 µM (RXF 393) of under 1% and an inhibition of growth at 10 µM (TK-10) of under 1%. For the same compound, the inhibition of growth at 10 µM (UO-31) was under 1%, the inhibition of growth at 10 µM (PC-3) was under 1% and the inhibition of growth at 10 µM (DU-145) was under 1%. The inhibition of growth at 10 µM (MCF7) was 1%, the inhibition of growth at 10 µM (MDA-MB-231) was under 1% and the inhibition of growth at 10 µM (Hs-578T) was under 1%. The inhibition of growth at 10 µM (BT-549) was under 1%.
With `N#Cc1c(-c2ccc(Cl)cc2)nc(N/N=C/c2cccc(Cl)c2)nc1N1CCOCC1` the inhibition of growth at 10 µM (HL-60) was 28.5%, the inhibition of growth at 10 µM (K562) was 64.9% and the inhibition of growth at 10 µM (MOLT-4) was 46.7%. It also gave an inhibition of growth at 10 µM (SR) of 91.3%, an inhibition of growth at 10 µM (A549) of 18.1% and an inhibition of growth at 10 µM (EKVX) of 22.3%. The inhibition of growth at 10 µM (HOP-62) was under 1%, the inhibition of growth at 10 µM (HOP-92) was 10.7% and the inhibition of growth at 10 µM (NCI-H226) was 10.7%. The inhibition of growth at 10 µM (NCI-H23) was under 1%, the inhibition of growth at 10 µM (NCI-H322M) was 11.2% and the inhibition of growth at 10 µM (NCI-H522) was under 1%. For the same compound, the inhibition of growth at 10 µM (COLO 205) was 39%, the inhibition of growth at 10 µM (HCC 2998) was under 1% and the inhibition of growth at 10 µM (HCT-116) was 29.2%. It also gave an inhibition of growth at 10 µM (HCT-15) of 64.6%, an inhibition of growth at 10 µM (SF-268) of under 1% and an inhibition of growth at 10 µM (SF-295) of under 1%. For the same compound, the inhibition of growth at 10 µM (SF-539) was 20.9%, the inhibition of growth at 10 µM (SNB-19) was under 1% and the inhibition of growth at 10 µM (SNB-75) was 19.9%. For the same compound, the inhibition of growth at 10 µM (U-251) was under 1%, the inhibition of growth at 10 µM (LOX IMVI) was 14.5% and the inhibition of growth at 10 µM (M14) was 15.4%. For the same compound, the inhibition of growth at 10 µM (MDA-MB-435) was under 1%, the inhibition of growth at 10 µM (SK-MEL-2) was under 1% and the inhibition of growth at 10 µM (SK-MEL-5) was under 1%. The inhibition of growth at 10 µM (UACC-257) was 28.4%, the inhibition of growth at 10 µM (IGROV-1) was 24.8% and the inhibition of growth at 10 µM (OVCAR-3) was 12.6%. The inhibition of growth at 10 µM (OVCAR-4) was under 1%, the inhibition of growth at 10 µM (OVCAR-5) was under 1% and the inhibition of growth at 10 µM (OVCAR-8) was under 1%. The inhibition of growth at 10 µM (SK-OV-3) was under 1%, the inhibition of growth at 10 µM (786-0) was 29.9% and the inhibition of growth at 10 µM (A498) was 57.8%. The inhibition of growth at 10 µM (CAKI-1) was 20.8%, the inhibition of growth at 10 µM (RXF 393) was under 1% and the inhibition of growth at 10 µM (TK-10) was under 1%. The inhibition of growth at 10 µM (UO-31) was 46.5%, the inhibition of growth at 10 µM (PC-3) was 26.5% and the inhibition of growth at 10 µM (DU-145) was 24%. The inhibition of growth at 10 µM (MCF7) was under 14.1%, the inhibition of growth at 10 µM (MDA-MB-231) was under 1% and the inhibition of growth at 10 µM (Hs-578T) was under 1%. For the same compound, the inhibition of growth at 10 µM (BT-549) was under 1%.
